Results: ChEMBL document CHEMBL1772961, “Discovery of dual target inhibitors against cyclooxygenases and leukotriene A4 hydrolyase” (J Med Chem, 2011)

Tests used:
[1] = target: T1, Leukotriene A-4 hydrolase (Homo sapiens, UniProt P09960); test: Inhibition of LTA4 hydrolase in human whole blood assessed as inhibition of calcium ionophore A23187-induced LTB4 production after 0.5 hrs by ELISA
T1 sequence (P09960 whole entry): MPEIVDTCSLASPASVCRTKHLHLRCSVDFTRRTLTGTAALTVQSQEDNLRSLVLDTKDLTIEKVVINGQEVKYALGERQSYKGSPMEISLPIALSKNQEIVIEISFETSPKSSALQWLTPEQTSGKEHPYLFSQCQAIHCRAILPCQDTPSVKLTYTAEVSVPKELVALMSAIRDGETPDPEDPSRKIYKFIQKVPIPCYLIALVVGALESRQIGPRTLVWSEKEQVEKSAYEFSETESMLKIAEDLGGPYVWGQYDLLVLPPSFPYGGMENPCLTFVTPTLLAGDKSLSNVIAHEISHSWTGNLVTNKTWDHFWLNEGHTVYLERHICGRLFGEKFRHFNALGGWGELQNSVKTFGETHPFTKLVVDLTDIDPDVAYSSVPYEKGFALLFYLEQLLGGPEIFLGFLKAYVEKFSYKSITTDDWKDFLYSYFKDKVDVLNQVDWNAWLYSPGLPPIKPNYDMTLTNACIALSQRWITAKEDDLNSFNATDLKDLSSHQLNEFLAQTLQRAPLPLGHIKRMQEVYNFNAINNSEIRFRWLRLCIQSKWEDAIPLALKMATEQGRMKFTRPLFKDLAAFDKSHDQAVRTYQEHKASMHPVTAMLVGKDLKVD

[2] = target: T2, Prostaglandin G/H synthase 2 (Homo sapiens, UniProt P35354); test: Inhibition of COX2 in human whole blood assessed as inhibition of LPS-induced PGE2 production after 24 hrs by ELISA
T2 sequence (P35354 whole entry): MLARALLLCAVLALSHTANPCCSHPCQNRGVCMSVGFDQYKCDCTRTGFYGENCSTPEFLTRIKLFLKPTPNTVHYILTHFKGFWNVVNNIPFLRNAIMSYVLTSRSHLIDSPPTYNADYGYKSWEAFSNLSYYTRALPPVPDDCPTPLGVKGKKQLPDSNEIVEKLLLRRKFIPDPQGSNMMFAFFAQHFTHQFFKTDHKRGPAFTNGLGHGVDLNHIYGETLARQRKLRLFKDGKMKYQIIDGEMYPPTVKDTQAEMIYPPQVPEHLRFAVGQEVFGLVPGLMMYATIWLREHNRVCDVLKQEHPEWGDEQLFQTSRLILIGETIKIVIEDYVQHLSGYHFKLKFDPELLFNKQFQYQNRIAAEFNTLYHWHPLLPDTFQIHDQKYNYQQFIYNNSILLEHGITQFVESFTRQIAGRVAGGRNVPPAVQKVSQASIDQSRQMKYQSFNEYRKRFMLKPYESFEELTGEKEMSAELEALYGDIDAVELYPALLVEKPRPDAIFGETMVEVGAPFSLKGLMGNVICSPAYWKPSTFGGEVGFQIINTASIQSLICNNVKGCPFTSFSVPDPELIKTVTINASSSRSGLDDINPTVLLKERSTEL

[3] = target: T2, Prostaglandin G/H synthase 2; test: Inhibition of purified COX2 assessed as formation of oxidized TMPD during reduction og PGG2 to PGH2 preincubated for 15 mins by chromogenic assay
[4] = target: Prostaglandin G/H synthase 1 (Homo sapiens, UniProt P23219); test: Inhibition of purified COX1 assessed as formation of oxidized TMPD during reduction og PGG2 to PGH2 preincubated for 15 mins by chromogenic assay
Sequence of Prostaglandin G/H synthase 1 (P23219 whole entry): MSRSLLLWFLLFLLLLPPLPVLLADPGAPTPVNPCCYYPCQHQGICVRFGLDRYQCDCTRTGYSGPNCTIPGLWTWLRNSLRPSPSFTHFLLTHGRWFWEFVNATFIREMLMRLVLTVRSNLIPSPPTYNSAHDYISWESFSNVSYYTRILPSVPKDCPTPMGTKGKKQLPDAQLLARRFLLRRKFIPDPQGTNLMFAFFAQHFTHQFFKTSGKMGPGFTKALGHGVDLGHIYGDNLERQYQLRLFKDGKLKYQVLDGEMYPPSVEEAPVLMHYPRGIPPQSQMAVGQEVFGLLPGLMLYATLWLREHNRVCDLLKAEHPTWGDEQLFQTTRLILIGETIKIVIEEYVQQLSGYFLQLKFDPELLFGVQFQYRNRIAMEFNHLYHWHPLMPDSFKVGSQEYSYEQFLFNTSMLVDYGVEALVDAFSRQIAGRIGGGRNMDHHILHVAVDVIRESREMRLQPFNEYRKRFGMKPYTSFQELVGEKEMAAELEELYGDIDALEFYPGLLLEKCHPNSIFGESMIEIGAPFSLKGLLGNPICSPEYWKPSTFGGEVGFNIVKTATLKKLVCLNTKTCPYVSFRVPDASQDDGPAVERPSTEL
Summary of the method: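 Purified COX-1, approx 20 units, in 100 mM Tris pH 8 with 2 mM genapol X-100 and 1 μM hematin. Compounds in DMSO (5% final) preincubated 15 min at 25 °C. TMPD then added, reaction started with arachidonic acid. Initial rate of TMPD oxidation read at 610 nm over first 36 s. Nonenzymatic oxidation without enzyme subtracted before computing percent inhibition.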

[5] = target: T1, Leukotriene A-4 hydrolase; test: Inhibition of human LTA4 hydrolase activity assessed as LTB4 production after 15 mins by ELISA

| SMILES | IC50 [1] | IC50 [2] | IC50 [3] | IC50 [4] | IC50 [5] |
| --- | --- | --- | --- | --- | --- |
| O=[N+]([O-])c1ccccc1Oc1ccc(OCCN2CCCC2)cc1 | 6.9 µM | 8.4 µM | 7.7 µM | 61 µM | 0.68 µM |
| O=[N+]([O-])c1ccc(Oc2ccc(OCCN3CCCC3)cc2)cc1 | 0.69 µM | > 100 µM | 35.3 µM | 20.4 µM | 0.37 µM |
| O=[N+]([O-])c1ccc(Oc2ccc(OCCN3CCCC3)cc2)c([N+](=O)[O-])c1 | > 100 µM | > 100 µM | > 100 µM | > 100 µM | > 100 µM |
| c1cc(Oc2ccc(OCCN3CCCC3)cc2)ccn1 | 0.67 µM | > 100 µM | > 100 µM | > 100 µM | 0.58 µM |
| CS(=O)(=O)c1ccccc1Oc1ccc(OCCN2CCCC2)cc1 | > 100 µM | > 100 µM | > 100 µM | > 100 µM | > 100 µM |
| CS(=O)(=O)c1ccc(Oc2ccc(OCCN3CCCC3)cc2)cc1 | > 100 µM | > 100 µM | > 100 µM | > 100 µM | > 100 µM |
| O=[N+]([O-])c1cccnc1Oc1ccc(OCCN2CCCC2)cc1 | 34 µM | > 100 µM | > 100 µM | > 100 µM | 2.5 µM |
| FC(F)(F)c1cccc(Oc2ccc(OCCN3CCCC3)cc2)c1 | > 100 µM | > 100 µM | > 100 µM | > 100 µM | 0.54 µM |
| FC(F)(F)c1ccc(Oc2ccc(OCCN3CCCC3)cc2)cc1 | 2 µM | > 100 µM | > 100 µM | > 100 µM | 0.39 µM |
| Clc1ccc(Oc2ccc(OCCN3CCCC3)cc2)cc1 | 0.73 µM | 22 µM | > 100 µM | > 100 µM | 0.04 µM |
| Brc1ccc(Oc2ccc(OCCN3CCCC3)cc2)cc1 | 0.29 µM | 5.1 µM | > 100 µM | > 100 µM | 0.11 µM |
| CS(=O)(=O)N(c1ccccc1Oc1ccc(OCCN2CCCC2)cc1)S(C)(=O)=O | > 100 µM | > 100 µM | > 100 µM | > 100 µM | > 100 µM |
| CS(=O)(=O)N(c1cccc(Oc2ccc(OCCN3CCCC3)cc2)c1)S(C)(=O)=O | > 100 µM | > 100 µM | > 100 µM | > 100 µM | > 100 µM |
| CS(=O)(=O)Nc1ccc(Oc2ccc(OCCN3CCCC3)cc2)cc1 | 2.1 µM | > 100 µM | > 100 µM | > 100 µM | 3.4 µM |
| CN(c1ccccc1Oc1ccc(OCCN2CCCC2)cc1)S(C)(=O)=O | > 100 µM | > 100 µM | 92 µM | > 100 µM | > 100 µM |

The remaining lines, values ahead:

| IC50 [1] | IC50 [2] | IC50 [3] | IC50 [4] | IC50 [5] | SMILES |
| --- | --- | --- | --- | --- | --- |
| 0.78 µM | > 100 µM | > 100 µM | > 100 µM |  | c1ccc(Oc2ccc(OCCN3CCCC3)cc2)cc1 |
| 1.4 µM | 13 µM | > 100 µM | > 100 µM | 0.47 µM | O=[N+]([O-])c1cccc(Oc2ccc(OCCN3CCCC3)cc2)c1 |
| 0.18 µM | > 100 µM | 34.4 µM | > 100 µM | 0.77 µM | c1ccc(Oc2ccc(OCCN3CCCC3)cc2)nc1 |
| > 100 µM | > 100 µM | > 100 µM | > 100 µM | > 100 µM | CS(=O)(=O)c1cccc(Oc2ccc(OCCN3CCCC3)cc2)c1 |
| > 100 µM | > 100 µM | > 100 µM | > 100 µM | > 100 µM | CS(=O)(=O)c1ccc(Oc2ccc(OCCN3CCCC3)cc2)c([N+](=O)[O-])c1 |
| > 100 µM | > 100 µM | 61.6 µM | > 100 µM | 4.3 µM | c1cnc(Oc2ccc(OCCN3CCCC3)cc2)cn1 |
| 0.73 µM | 5 µM | 41.4 µM | > 100 µM | 0.22 µM | FC(F)(F)c1ccccc1Oc1ccc(OCCN2CCCC2)cc1 |
| 0.99 µM | > 100 µM | > 100 µM | > 100 µM | 0.08 µM | Fc1ccc(Oc2ccc(OCCN3CCCC3)cc2)cc1 |
| 0.11 µM | > 100 µM | > 100 µM | > 100 µM | 0.63 µM | Nc1ccccc1Oc1ccc(OCCN2CCCC2)cc1 |
| 0.97 µM | > 100 µM | > 100 µM | > 100 µM | 0.69 µM | Nc1cccc(Oc2ccc(OCCN3CCCC3)cc2)c1 |
| 0.029 µM | > 100 µM | 36.3 µM | 1.9 µM | 0.32 µM | Nc1ccc(Oc2ccc(OCCN3CCCC3)cc2)cc1 |
| > 100 µM |  |  |  | > 100 µM | CS(=O)(=O)Nc1ccc([N+](=O)[O-])cc1Oc1ccccc1 [NIMESULIDE] |
